Results reported in ChEMBL document CHEMBL3616442, “Unconventional Knoevenagel-type indoles: Synthesis and cell-based studies for the identification of pro-apoptotic agents” (Eur J Med Chem, 2015).

What was measured:
[1] = system: MT4; test: Antiproliferative activity against human MT4 cells after 96 hrs by MTT assay; type: functional, cell-based; conditions: MT4, 96 h
How it was run: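 Exponentially growing MT-4 cells (CD4+ human T-cells carrying integrated HTLV-1 genome), seeded at 1×10^5 cells/mL in RPMI-1640 with 10% FCS and antibiotics. Serial dilutions of compound (DMSO stock 100 mM, diluted in medium), 37 °C, 5% CO₂, 96 h. Viability read by MTT. 50% inhibition versus untreated controls by linear regression. Mean ± SD of three independent determinations.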

[2] = system: HL-60(TB); test: Growth inhibition of human HL-60(TB) cells after 48 hrs by sulforhodamine B assay; type: functional; conditions: HL-60, 48 h
How it was run: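 NCI 60-cell-line screen, HL-60(TB) included. Compound given at five 10-fold dilutions from 10^-4 to 10^-8 M. Cells exposed for the last 48 h of a 72 h incubation. Growth or viability estimated by sulforhodamine B protein assay. GI50 is the concentration giving 50% growth inhibition. Values outside the tested range are reported as greater or less than the highest or lowest concentration.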

[3] = system: K562; test: Growth inhibition of human K562 cells after 48 hrs by sulforhodamine B assay; type: functional; conditions: K562, 48 h
How it was run: (§1)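 NCI 60-cell-line screen. Compounds tested at five 10-fold dilutions from 10^-4 to 10^-8 M. Cells exposed for the last 48 h of a 72 h incubation, growth estimated by sulforhodamine B protein assay. GI50 is the concentration giving 50% growth inhibition. Values beyond the tested range are expressed as greater or lesser than the extreme concentration.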

[4] = Growth inhibition of human MOLT4 cells after 48 hrs by sulforhodamine B assay; type: functional; conditions: MOLT-4, 48 h; how it was run: as §1
[5] = Growth inhibition of human RPMI8226 cells after 48 hrs by sulforhodamine B assay; type: functional; conditions: RPMI-8226, 48 h
[6] = system: SR; test: Growth inhibition of human SR cells after 48 hrs by sulforhodamine B assay; type: functional
[7] = system: A549; test: Growth inhibition of human A549 cells after 48 hrs by sulforhodamine B assay; type: functional; conditions: A549, 48 h; how it was run: as §1
[8] = system: HOP-62; test: Growth inhibition of human HOP62 cells after 48 hrs by sulforhodamine B assay; type: functional; conditions: HOP-62, 48 h; how it was run: as §1
[9] = Growth inhibition of human HOP92 cells after 48 hrs by sulforhodamine B assay; type: functional; conditions: HOP-92, 48 h; how it was run: as §1
[10] = system: NCI-H226; test: Growth inhibition of human NCI-H226 cells after 48 hrs by sulforhodamine B assay; type: functional; conditions: NCI-H226, 48 h; how it was run: as §1
[11] = system: NCI-H23; test: Growth inhibition of human NCI-H23 cells after 48 hrs by sulforhodamine B assay; type: functional; conditions: NCI-H23, 48 h; how it was run: as §1
[12] = system: NCI-H322M; test: Growth inhibition of human NCI-H322M cells after 48 hrs by sulforhodamine B assay; type: functional; how it was run: as §1
[13] = system: NCI-H460; test: Growth inhibition of human NCI-H460 cells after 48 hrs by sulforhodamine B assay; type: functional; conditions: NCI-H460, 48 h; how it was run: as §1
[14] = Growth inhibition of human COLO205 cells after 48 hrs by sulforhodamine B assay; type: functional; conditions: COLO 205, 48 h; how it was run: as §1
[15] = system: HCT-116; test: Growth inhibition of human HCT116 cells after 48 hrs by sulforhodamine B assay; type: functional; conditions: HCT-116, 48 h; how it was run: as §1
[16] = system: HCT-15; test: Growth inhibition of human HCT15 cells after 48 hrs by sulforhodamine B assay; type: functional; conditions: HCT-15, 48 h; how it was run: as §1
[17] = system: HT-29; test: Growth inhibition of human HT-29 cells after 48 hrs by sulforhodamine B assay; type: functional; conditions: HT-29, 48 h; how it was run: as §1
[18] = system: KM12; test: Growth inhibition of human KM12 cells after 48 hrs by sulforhodamine B assay; type: functional; conditions: KM12, 48 h; how it was run: as §1
[19] = system: SW-620; test: Growth inhibition of human SW620 cells after 48 hrs by sulforhodamine B assay; type: functional; conditions: SW-620, 48 h
[20] = system: SF-268; test: Growth inhibition of human SF268 cells after 48 hrs by sulforhodamine B assay; type: functional; conditions: SF-268, 48 h
[21] = Growth inhibition of human SF295 cells after 48 hrs by sulforhodamine B assay; type: functional; conditions: SF-295, 48 h
[22] = Growth inhibition of human SF539 cells after 48 hrs by sulforhodamine B assay; type: functional; conditions: SF-539, 48 h
[23] = system: SNB-19; test: Growth inhibition of human SNB19 cells after 48 hrs by sulforhodamine B assay; type: functional; conditions: SNB-19, 48 h
[24] = system: SNB-75; test: Growth inhibition of human SNB75 cells after 48 hrs by sulforhodamine B assay; type: functional; conditions: SNB-75, 48 h
[25] = system: U-251; test: Growth inhibition of human U251 cells after 48 hrs by sulforhodamine B assay; type: functional; conditions: U-251, 48 h
[26] = system: M14; test: Growth inhibition of human M14 cells after 48 hrs by sulforhodamine B assay; type: functional; conditions: M14, 48 h; how it was run: as §1
[27] = system: MDA-MB-435; test: Growth inhibition of human MDA-MB-435 cells after 48 hrs by sulforhodamine B assay; type: functional; conditions: MDA-MB-435, 48 h; how it was run: as §1
[28] = system: SK-MEL-2; test: Growth inhibition of human SK-MEL-2 cells after 48 hrs by sulforhodamine B assay; type: functional; conditions: SK-MEL-2, 48 h
[29] = system: SK-MEL-28; test: Growth inhibition of human SK-MEL-28 cells after 48 hrs by sulforhodamine B assay; type: functional; conditions: SK-MEL-28, 48 h
[30] = system: SK-MEL-5; test: Growth inhibition of human SK-MEL-5 cells after 48 hrs by sulforhodamine B assay; type: functional; conditions: SK-MEL-5, 48 h
[31] = system: UACC-62; test: Growth inhibition of human UACC62 cells after 48 hrs by sulforhodamine B assay; type: functional; conditions: UACC-62, 48 h
[32] = system: IGROV-1; test: Growth inhibition of human IGROV1 cells after 48 hrs by sulforhodamine B assay; type: functional; conditions: IGROV-1, 48 h; how it was run: as §1
[33] = system: OVCAR-3; test: Growth inhibition of human OVCAR3 cells after 48 hrs by sulforhodamine B assay; type: functional; conditions: OVCAR-3, 48 h; how it was run: as §1
[34] = Growth inhibition of human NCI-ADR-RES cells after 48 hrs by sulforhodamine B assay; type: functional; how it was run: as §1
[35] = system: SK-OV-3; test: Growth inhibition of human SKOV3 cells after 48 hrs by sulforhodamine B assay; type: functional; conditions: SK-OV-3, 48 h
[36] = system: 786-0; test: Growth inhibition of human 786-0 cells after 48 hrs by sulforhodamine B assay; type: functional; conditions: 786-0, 48 h; how it was run: as §1
[37] = system: A498; test: Growth inhibition of human A498 cells after 48 hrs by sulforhodamine B assay; type: functional; conditions: A498, 48 h; how it was run: as §1
[38] = system: CAKI-1; test: Growth inhibition of human CAKI-1 cells after 48 hrs by sulforhodamine B assay; type: functional; conditions: CAKI-1, 48 h; how it was run: as §1
[39] = Growth inhibition of human RXF393 cells after 48 hrs by sulforhodamine B assay; type: functional; conditions: RXF 393, 48 h
[40] = system: SN12C; test: Growth inhibition of human SN12C cells after 48 hrs by sulforhodamine B assay; type: functional
[41] = system: PC-3; test: Growth inhibition of human PC3 cells after 48 hrs by sulforhodamine B assay; type: functional; conditions: PC-3, 48 h
[42] = system: DU-145; test: Growth inhibition of human DU145 cells after 48 hrs by sulforhodamine B assay; type: functional; conditions: DU-145, 48 h; how it was run: as §1
[43] = system: MCF7; test: Growth inhibition of human MCF7 cells after 48 hrs by sulforhodamine B assay; type: functional; conditions: MCF7, 48 h; how it was run: as §1
[44] = system: MDA-MB-231; test: Growth inhibition of human MDA-MB-231 cells after 48 hrs by sulforhodamine B assay; type: functional; conditions: MDA-MB-231, 48 h; how it was run: as §1
[45] = Growth inhibition of human Hs 578T cells after 48 hrs by sulforhodamine B assay; type: functional; how it was run: as §1
[46] = system: T47D; test: Growth inhibition of human T47D cells after 48 hrs by sulforhodamine B assay; type: functional
[47] = system: MDA-MB-468; test: Growth inhibition of human MDA-MB-468 cells after 48 hrs by sulforhodamine B assay; type: functional; conditions: MDA-MB-468, 48 h; how it was run: as §1
[48] = Growth inhibition of human EKVX cells after 48 hrs by sulforhodamine B assay; type: functional; how it was run: as §1
[49] = system: NCI-H522; test: Growth inhibition of human NCI-H522 cells after 48 hrs by sulforhodamine B assay; type: functional; conditions: NCI-H522, 48 h; how it was run: as §1
[50] = Growth inhibition of human LOXIMVI cells after 48 hrs by sulforhodamine B assay; type: functional; conditions: LOX IMVI; how it was run: as §1
[51] = system: OVCAR-4; test: Growth inhibition of human OVCAR4 cells after 48 hrs by sulforhodamine B assay; type: functional; conditions: OVCAR-4, 48 h; how it was run: as §1
[52] = system: ACHN; test: Growth inhibition of human ACHN cells after 48 hrs by sulforhodamine B assay; type: functional; how it was run: as §1

COc1ccc(-c2[nH]c3ccc(OC)cc3c2C=C(C#N)C#N)cc1
EC50 [1]: 0.3 µM | GI50 [2]: 0.363 µM | GI50 [3]: 0.345 µM | GI50 [4]: 0.369 µM | GI50 [5]: 5.1 µM | GI50 [6]: 0.152 µM | GI50 [7]: 3.8 µM | GI50 [8]: 3.3 µM | GI50 [9]: 23 µM | GI50 [10]: 1.5 µM | GI50 [11]: 2 µM | GI50 [12]: 0.38 µM | GI50 [13]: 0.472 µM | GI50 [14]: 0.291 µM | GI50 [15]: 0.487 µM | GI50 [16]: 0.778 µM | GI50 [17]: 0.407 µM | GI50 [18]: 0.59 µM | GI50 [19]: 0.579 µM | GI50 [20]: 1.7 µM | GI50 [21]: 0.306 µM | GI50 [22]: 0.774 µM | GI50 [23]: 13.7 µM | GI50 [24]: 0.593 µM | GI50 [25]: 0.635 µM | GI50 [26]: 0.308 µM | GI50 [27]: 0.122 µM | GI50 [28]: 5.9 µM | GI50 [29]: 1.7 µM | GI50 [30]: 0.324 µM | GI50 [31]: 0.357 µM | GI50 [32]: 5.8 µM | GI50 [33]: 0.424 µM | GI50 [34]: 0.403 µM | GI50 [35]: 0.892 µM | GI50 [36]: 14.3 µM | GI50 [37]: 0.075 µM | GI50 [38]: 0.392 µM | GI50 [39]: 5.5 µM | GI50 [40]: 15.9 µM | GI50 [41]: 0.342 µM | GI50 [42]: 0.917 µM | GI50 [43]: 0.385 µM | GI50 [44]: 1.3 µM | GI50 [45]: 0.513 µM | GI50 [46]: 2.6 µM | GI50 [47]: 0.503 µM

O=C(/C(=C\c1c(-c2ccccc2)[nH]c2ccccc12)S(=O)(=O)c1ccccc1)c1ccccc1
EC50 [1]: 3 µM | GI50 [2]: 5 µM | GI50 [3]: 6.5 µM | GI50 [5]: 7.6 µM | GI50 [6]: 9.9 µM | GI50 [7]: 35 µM | GI50 [48]: 4.6 µM | GI50 [9]: 5 µM | GI50 [11]: 9.6 µM | GI50 [13]: 5.9 µM | GI50 [49]: 91.8 µM | GI50 [14]: 7.8 µM | GI50 [15]: 4.9 µM | GI50 [18]: 5.1 µM | GI50 [21]: 3.5 µM | GI50 [24]: 10.1 µM | GI50 [25]: 8.6 µM | GI50 [50]: 74.7 µM | GI50 [26]: 15.6 µM | GI50 [27]: 3.9 µM | GI50 [30]: 9 µM | GI50 [31]: 9 µM | GI50 [51]: 6.6 µM | GI50 [35]: 7.6 µM | GI50 [52]: 6.7 µM | GI50 [38]: 3.1 µM | GI50 [39]: 97.1 µM | GI50 [41]: 5 µM | GI50 [43]: 5 µM | GI50 [45]: 39.5 µM | GI50 [46]: 3.4 µM | GI50 [47]: 4.2 µM
